From ChEMBL document CHEMBL4138058, “Design and synthesis of novel selective estrogen receptor degradation inducers based on the diphenylheptane skeleton” (Medchemcomm, 2017)

Biological target: T1, Aryl hydrocarbon receptor (Homo sapiens, UniProt P35869)
T1 sequence (P35869 whole entry): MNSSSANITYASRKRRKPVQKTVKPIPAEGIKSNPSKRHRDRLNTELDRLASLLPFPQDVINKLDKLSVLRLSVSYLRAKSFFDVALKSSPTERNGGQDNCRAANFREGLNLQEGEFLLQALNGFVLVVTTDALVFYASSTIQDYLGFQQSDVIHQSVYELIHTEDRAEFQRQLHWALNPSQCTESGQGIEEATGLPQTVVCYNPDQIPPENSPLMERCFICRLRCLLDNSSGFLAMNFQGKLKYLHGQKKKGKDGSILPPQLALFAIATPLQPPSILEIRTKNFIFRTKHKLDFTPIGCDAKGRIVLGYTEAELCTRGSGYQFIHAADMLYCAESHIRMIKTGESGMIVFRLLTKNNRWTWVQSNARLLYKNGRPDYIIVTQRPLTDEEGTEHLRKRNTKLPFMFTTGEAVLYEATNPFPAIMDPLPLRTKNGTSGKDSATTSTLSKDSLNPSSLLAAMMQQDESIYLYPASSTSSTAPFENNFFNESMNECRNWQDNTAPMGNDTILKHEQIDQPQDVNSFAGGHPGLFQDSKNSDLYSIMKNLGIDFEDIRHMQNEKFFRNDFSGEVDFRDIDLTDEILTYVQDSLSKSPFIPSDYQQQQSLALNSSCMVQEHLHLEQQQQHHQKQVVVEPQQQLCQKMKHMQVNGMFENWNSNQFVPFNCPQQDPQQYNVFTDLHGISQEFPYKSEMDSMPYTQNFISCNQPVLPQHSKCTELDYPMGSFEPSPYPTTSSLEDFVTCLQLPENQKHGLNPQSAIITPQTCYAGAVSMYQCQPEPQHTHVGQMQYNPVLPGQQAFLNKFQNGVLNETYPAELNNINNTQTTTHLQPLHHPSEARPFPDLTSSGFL
Experiment: Downregulation of AhR expression in human MCF7 cells at 3 uM after 6 hrs by Western blot method relative to lamin B
Assay type: cell-based
Conditions: mcf7, 6 h
In short: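 MCF-7 cells kept in DMEM with 10% FBS, kanamycin and 10 μg/mL insulin, then exposed to compounds for 6 h. Lysates made in SDS buffer (0.1 M Tris-HCl pH 8.0, 10% glycerol, 1% SDS), boiled, BCA-normalized and run on SDS-PAGE. Blots probed with anti-ERα, AR, AhR or VDR and β-actin or lamin B. Chemiluminescence quantified as target/loading-protein ratio; means ± S.E., n=3.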

Activity: 80%
SMILES: CCCCCCCCCCNCCOc1ccc(C(CCC)(CCC)c2ccc(O)c(C)c2)cc1C
